{
  "source": "paper PMC9236207",
  "about": "(ACS Pharmacology & Translational Science, 2022)",
  "key": {"ACE2 [1]": {"molecular_target": "T1, ACE2 (Homo sapiens, UniProt Q9BYF1)", "T1 sequence (Q9BYF1 18-740)": "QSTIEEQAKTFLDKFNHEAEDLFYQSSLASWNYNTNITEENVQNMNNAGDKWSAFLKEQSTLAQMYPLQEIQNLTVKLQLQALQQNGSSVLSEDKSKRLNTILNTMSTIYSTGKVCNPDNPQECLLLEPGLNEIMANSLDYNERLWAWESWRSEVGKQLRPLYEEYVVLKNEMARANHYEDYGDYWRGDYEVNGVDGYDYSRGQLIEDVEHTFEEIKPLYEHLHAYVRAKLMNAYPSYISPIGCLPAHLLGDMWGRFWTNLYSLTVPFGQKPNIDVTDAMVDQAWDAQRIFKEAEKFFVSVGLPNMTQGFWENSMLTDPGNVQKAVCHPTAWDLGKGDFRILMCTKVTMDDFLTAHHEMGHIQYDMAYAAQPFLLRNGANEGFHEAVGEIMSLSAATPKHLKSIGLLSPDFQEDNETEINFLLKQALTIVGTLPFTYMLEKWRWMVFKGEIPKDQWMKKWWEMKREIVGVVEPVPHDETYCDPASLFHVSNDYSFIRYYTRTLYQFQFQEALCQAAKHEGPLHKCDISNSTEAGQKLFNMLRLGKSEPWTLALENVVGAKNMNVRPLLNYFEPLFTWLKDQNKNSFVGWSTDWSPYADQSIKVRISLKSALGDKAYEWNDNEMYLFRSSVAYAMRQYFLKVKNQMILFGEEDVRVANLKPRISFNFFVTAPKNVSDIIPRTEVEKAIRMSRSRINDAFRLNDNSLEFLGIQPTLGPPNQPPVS", "assay": "ACE2 enzymatic assay", "format": "biochemical", "how_it_was_run": "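Fluorometric assay with His-tagged ACE2 extracellular domain at 0.2 nM final in PBS pH 7.4, 0.01% Tween-20, preincubated with compound for 15 min at RT. Then MCA-Ala-Pro-Lys(Dnp)-OH substrate was added (60 μM stock). Fluorescence read at 340/440 nm at 0 and 15 min, RT.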"}, "ACE2 [2]": {"molecular_target": "T1, ACE2", "assay": "ACE2 binding by microscale thermophoresis", "how_it_was_run": "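Seven-point twofold compound dilution series. MST at 45% excitation and medium MST power. Kd (± standard error) fitted from the change in normalized fluorescence. A poly-His peptide counterscreen was run under identical conditions.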"}},
  "data": [
    {"compound": "CC(C)C[C@H](N[C@@H](Cc1cncn1Cc1cc(Cl)cc(Cl)c1)C(=O)O)C(=O)O", "note": "[MLN-4760]", "values": [
      {"measurement": "IC50", "setting": "ACE2 [1]", "result": 1.5, "unit": "nM"},
      {"measurement": "Kd", "setting": "ACE2 [2]", "result": 702, "unit": "nM"}
    ]}
  ]
}
